Reference: ChEMBL document CHEMBL1127785, “[[omega-(Heterocyclylamino)alkoxy]benzyl]-2,4-thiazolidinediones as potent antihyperglycemic agents” (1994)
Calls of active or inactive are those of the source. No cut-off for these calls is given here.

Experiments:
Mus musculus [1] = experiment: Percent reduction in area under glucose tolerance curve (AUC) was determined at 300 umol/kg dose of diet in mice; IA = No significant activity; type: functional, organism-based
How it was run: (§1)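 C57 Bl/6 ob/ob mice, 9–10 weeks old at purchase, 6–8 per group, kept at 26 ± 2 °C on a 12 h light/dark cycle. Compound was mixed into powdered diet, given fresh daily for 8 days. Mice were then fasted 5 h and given oral glucose 3 g/kg. Tail blood glucose was measured at 0, 45, 90 and 135 min by hexokinase/G6PDH. Read-out is % AUC reduction vs controls (trapezoid rule), Student's t-test.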

Mus musculus [2] = experiment: Percent reduction in area under glucose tolerance curve (AUC) was determined at 1000 umol/kg dose of diet in mice; type: functional; how it was run: as §1
Mus musculus [3] = experiment: Percent reduction in area under glucose tolerance curve (AUC) was determined at 30 umol/kg dose of diet in mice; IA = No significant activity; type: functional, organism-based; how it was run: as §1
Mus musculus [4] = experiment: Percent reduction in area under glucose tolerance curve at 100 uM/kg dose in diet of mice.; type: functional; how it was run: as §1
Mus musculus [5] = experiment: Percent reduction in area under glucose tolerance curve at 300 uM/kg dose in diet of mice.; type: functional; how it was run: as §1
Mus musculus [6] = experiment: Percent reduction in area under glucose tolerance curve (AUC) was determined at 1000 umol/kg dose of diet in mice; IA = No significant activity; type: functional, organism-based; how it was run: as §1
Mus musculus [7] = experiment: Percent reduction in area under glucose tolerance curve (AUC) was determined at 10 umol/kg dose of diet in mice; IA = No significant activity; type: functional, organism-based; how it was run: as §1
Mus musculus [8] = experiment: Percent reduction in area under glucose tolerance curve (AUC) was determined at 3 umol/kg dose of diet in mice; IA = No significant activity; type: functional, organism-based; how it was run: as §1
Mus musculus [9] = experiment: Percent reduction in area under glucose tolerance curve (AUC) was determined at 30 umol/kg dose of diet in mice; type: functional; how it was run: as §1
Mus musculus [10] = experiment: Percent reduction in area under glucose tolerance curve (AUC) was determined at 10 umol/kg dose of diet in mice; type: functional; how it was run: as §1
Mus musculus [11] = experiment: Percent reduction in area under glucose tolerance curve (AUC) was determined at 100 umol/kg dose of diet in mice; IA = No significant activity; type: functional, organism-based; how it was run: as §1
Mus musculus [12] = species: Mus musculus; experiment: No significant effect dose level on blood hemoglobin.; type: functional
How it was run: (§2)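 Blood hemoglobin content was measured in C57 Bl/6 ob/ob mice after 8 days of compound given by dietary admixture. The value is the highest dose (µmol/kg of diet) with no significant reduction in blood hemoglobin.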

Mus musculus [13] = species: Mus musculus; experiment: Antihyperglycemic potency dose producing approximately 25% reduction in area under glucose tolerance curve; type: functional; how it was run: as §1
[14] = Selectivity ratio for Antihyperglycemic potency dose and No significant effect dose; type: functional
Mus musculus [15] = experiment: Percent reduction in area under glucose tolerance curve (AUC) was determined at 3 umol/kg dose of diet in mice; type: functional; how it was run: as §1
Mus musculus [16] = species: Mus musculus; experiment: No significant effect dose level on blood hemoglobin; type: functional; how it was run: as §2

For `CN(CCOc1ccc(CC2CC(=O)NC2=O)cc1)c1nc2ccccc2o1` (configuration not stated), which Reduction (Mus musculus [1]) is on record?
The Reduction was “Not significant”.

Which Reduction (Mus musculus [2]) does the source give for `O=C1NC(=O)C(Cc2ccc(OCCNC(=S)Nc3ccccc3)cc2)S1` (configuration not stated) here?
The Reduction was 43%.

And the Reduction (Mus musculus [3])?
The Reduction was “Not significant”.

What about the Reduction (Mus musculus [4]) of the same compound?
Its Reduction is 10%.

For `CN(CCSc1ccc(CC2SC(=O)NC2=O)cc1)c1nc2ccccc2o1` (configuration not stated), which Reduction (Mus musculus [4]) is on record?
The Reduction was 20%.

Which results are given for `CN(CCOc1ccc(CC2SC(=O)NC2=O)cc1)c1ccc(Cl)cn1` (configuration not stated)?
Reduction (Mus musculus [3]): Not significant; Reduction (Mus musculus [5]): 44%

Which Reduction (Mus musculus [6]) does the source give for `CN(CCOc1ccc(C2SC(=O)NC2=O)cc1)c1nc2ccccc2o1` (configuration not stated) here?
Its Reduction is “inactive”.

Which Reduction (Mus musculus [7]) does the source give for `CN(CCOc1ccc(CC2SC(=O)NC2=O)cc1)c1nccc(-c2ccccc2)n1` (configuration not stated) here?
The Reduction was “Not significant”.

Which Reduction (Mus musculus [1]) does the source give for `COc1ccc(NC(=O)NCCOc2ccc(CC3SC(=O)NC3=O)cc2)cc1` (configuration not stated) here?
The Reduction was “Not significant”.

With `CN(CCOc1ccc(CC2SC(=O)NC2=O)cc1)C(=O)NCc1ccccc1` (configuration not stated) as the compound, how does the Reduction (Mus musculus [3]) read?
The Reduction was “Not significant”.

And the Reduction (Mus musculus [5])?
Its Reduction is 41%.

With `O=C1NC(=O)C(Cc2ccc(OCCNc3nc4ccccc4o3)cc2)S1` (configuration not stated) as the compound, how does the Reduction (Mus musculus [3]) read?
Its Reduction is “Not significant”.

What about the Reduction (Mus musculus [4]) of the same compound?
Its Reduction is 44%.

With `Cc1nc(N(C)CCOc2ccc(CC3SC(=O)NC3=O)cc2)oc1C` (configuration not stated) as the compound, how does the Reduction (Mus musculus [8]) read?
The Reduction was “Not significant”.

What about the Reduction (Mus musculus [9]) of the same compound?
Its Reduction is 33%.

And the Reduction (Mus musculus [10])?
Its Reduction is 16%.

With `CC(CN(C)c1nc2ccccc2o1)Oc1ccc(CC2SC(=O)NC2=O)cc1` (configuration not stated) as the compound, how does the Reduction (Mus musculus [1]) read?
Its Reduction is “Not significant”.

Which Reduction (Mus musculus [3]) does the source give for `Cc1cccc(N(C)CCOc2ccc(CC3SC(=O)NC3=O)cc2)n1` (configuration not stated) here?
Its Reduction is “Not significant”.

And the Reduction (Mus musculus [5])?
The Reduction was 33%.

Which Reduction (Mus musculus [11]) does the source give for `CN(CC(O)COc1ccc(CC2SC(=O)NC2=O)cc1)c1nc2ccccc2o1` (configuration not stated) here?
The Reduction was “Not significant”.

For `CN(CCCCOc1ccc(CC2SC(=O)NC2=O)cc1)c1nc2ccccc2o1` (configuration not stated), which Reduction (Mus musculus [3]) is on record?
The Reduction was “Not significant”.

And the Reduction (Mus musculus [5])?
Its Reduction is 25%.

For `CN(CC(Oc1ccc(CC2SC(=O)NC2=O)cc1)c1ccccc1)c1nc2ccccc2o1` (configuration not stated), which Reduction (Mus musculus [3]) is on record?
The Reduction was “Not significant”.

Which Dose (Mus musculus [12]) does the source give for `CN(CCOc1ccc(CC2SC(=O)NC2=O)cc1)c1nc2ccccc2o1` (configuration not stated) [BRL-48482] here?
Its Dose is 30 µM/kg.

What about the Dose (Mus musculus [13]) of the same compound?
Its Dose is 3 µM/kg.

What about the Reduction (Mus musculus [9]) of the same compound?
Its Reduction is 52%.

And the Reduction (Mus musculus [5])?
The Reduction was 42%.

And the Reduction (Mus musculus [4])?
The Reduction was 57%.

What about the Selectivity ratio [14] of the same compound?
The Selectivity ratio was 10.

With `O=C(NCCOc1ccc(CC2SC(=O)NC2=O)cc1)Nc1ccc(F)cc1` (configuration not stated) as the compound, how does the Reduction (Mus musculus [6]) read?
Its Reduction is “Not significant”.

What does the source list for `Cc1nc(N(C)CCOc2ccc(CC3SC(=O)NC3=O)cc2)sc1-c1ccccc1` (configuration not stated)?
Dose (Mus musculus [12]): <300 µM/kg; Dose (Mus musculus [13]): 3 µM/kg; Reduction (Mus musculus [15]): 33%; Reduction (Mus musculus [10]): 27%; Reduction (Mus musculus [4]): 39%; Selectivity ratio [14]: < 100

With `CN(CCOc1ccc(CC2SC(=O)NC2=O)cc1)c1ccc(N)cn1` (configuration not stated) as the compound, how does the Reduction (Mus musculus [3]) read?
The Reduction was “Not significant”.

Which Reduction (Mus musculus [11]) does the source give for `O=C1NC(=O)C(Cc2ccc(OCCN(Cc3ccccc3)c3nc4ccccc4s3)cc2)S1` (configuration not stated) here?
The Reduction was “Not significant”.

What about the Reduction (Mus musculus [5]) of the same compound?
Its Reduction is 56%.

For `CN(CCOc1ccc(CC2SC(=O)NC2=O)cc1)c1ccncc1` (configuration not stated), which Reduction (Mus musculus [7]) is on record?
Its Reduction is “Not significant”.

Which Reduction (Mus musculus [11]) does the source give for `CN(CCOc1ccc(CCC2SC(=O)NC2=O)cc1)c1nc2ccccc2o1` (configuration not stated) here?
Its Reduction is “Not significant”.

What does the source list for `CC(COc1ccc(CC2SC(=O)NC2=O)cc1)N(C)c1nc2ccccc2o1` (configuration not stated)?
Reduction (Mus musculus [11]): Not significant; Reduction (Mus musculus [5]): 38%

Which Reduction (Mus musculus [3]) does the source give for `COc1cccc(N(C)CCOc2ccc(CC3SC(=O)NC3=O)cc2)n1` (configuration not stated) here?
The Reduction was “Not significant”.

What about the Reduction (Mus musculus [5]) of the same compound?
The Reduction was 35%.

Which results are given for `CN1C(=O)SC(Cc2ccc(OCCN(C)c3nc4ccccc4o3)cc2)C1=O` (configuration not stated)?
Reduction (Mus musculus [11]): Not significant; Reduction (Mus musculus [2]): 42%

Which Reduction (Mus musculus [15]) does the source give for `Cc1csc(N(C)CCOc2ccc(CC3SC(=O)NC3=O)cc2)n1` (configuration not stated) here?
Its Reduction is 14%.

And the Reduction (Mus musculus [9])?
Its Reduction is 53%.

What about the Reduction (Mus musculus [10]) of the same compound?
The Reduction was 28%.

What does the source list for `CN(CCOc1ccc(CC2SC(=O)NC2=O)cc1)c1ncccn1` (configuration not stated)?
Dose (Mus musculus [16]): 100 µM/kg; Dose (Mus musculus [13]): 10 µM/kg; Reduction (Mus musculus [15]): 18%; Reduction (Mus musculus [10]): 18%; Reduction (Mus musculus [4]): 43%; Selectivity ratio [14]: 10
